Laboratory results taken from ChEMBL document CHEMBL1136016, “Synthesis, biological activity, and molecular modeling investigation of new pyrazolo[4,3-e]-1,2,4-triazolo[1,5-c]pyrimidine derivatives as human A(3) adenosine receptor antagonists” (J Med Chem, 2002).
Blank lines part the entries; values can stand above or below the compound they belong to.

Columns and labels:
Adenosine receptor A3 [1] = molecular target: T1, Adenosine receptor A3 (Homo sapiens, UniProt P0DMS8); test: Displacement of [3H]MRE3008-F20 from human Adenosine A3 receptor expressed in HEK cells; range 2.7-3.4; assay type: cell-based, HEK293
T1 sequence (P0DMS8 whole entry): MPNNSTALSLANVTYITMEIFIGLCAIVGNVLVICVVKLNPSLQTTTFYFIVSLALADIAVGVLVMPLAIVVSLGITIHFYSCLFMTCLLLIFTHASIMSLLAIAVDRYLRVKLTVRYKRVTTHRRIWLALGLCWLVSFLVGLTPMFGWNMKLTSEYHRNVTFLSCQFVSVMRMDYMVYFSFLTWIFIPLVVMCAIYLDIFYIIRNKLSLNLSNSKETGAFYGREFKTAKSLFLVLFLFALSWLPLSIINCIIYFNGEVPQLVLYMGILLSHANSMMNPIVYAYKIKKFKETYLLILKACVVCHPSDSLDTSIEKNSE

[2] = molecular target: Adenosine receptors; A1 & A3 (Homo sapiens) (UniProt P30542+P0DMS8); test: Selectivity ratio (hA1/hA3); assay type: protein assay
[3] = molecular target: Adenosine receptors; A2b & A3 (Homo sapiens) (UniProt P29275+P0DMS8); test: Selectivity ratio (h2B/hA3); assay type: protein assay
Adenosine receptor A1 [4] = molecular target: T2, Adenosine receptor A1 (Homo sapiens, UniProt P30542); test: Displacement of [3H]DPCPX from human Adenosine A1 receptor expressed in CHO cells; range 453-609; assay type: cell-based
T2 sequence (P30542 whole entry): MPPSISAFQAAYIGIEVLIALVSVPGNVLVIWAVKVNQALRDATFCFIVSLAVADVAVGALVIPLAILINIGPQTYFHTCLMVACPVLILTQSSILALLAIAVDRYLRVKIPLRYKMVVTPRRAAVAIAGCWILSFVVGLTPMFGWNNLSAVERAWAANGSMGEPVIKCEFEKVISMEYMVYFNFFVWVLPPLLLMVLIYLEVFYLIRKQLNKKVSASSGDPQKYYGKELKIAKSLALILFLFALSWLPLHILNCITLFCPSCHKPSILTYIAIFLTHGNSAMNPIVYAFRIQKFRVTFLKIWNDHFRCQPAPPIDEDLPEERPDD
Method in brief: (§1)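 Human recombinant A1 receptor in CHO cell membranes, resuspended in 50 mM Tris HCl pH 7.4. Displacement run 120 min at 25 °C with 1 nM [3H]DPCPX, 50 µg protein per assay, and at least six to eight test concentrations. Nonspecific binding defined with CHA. Bound and free separated on glass-fiber filters; filter radioactivity counted. n = 3-6.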

Adenosine receptor A2a [5] = molecular target: T3, Adenosine receptor A2a (Homo sapiens, UniProt P29274); test: Displacement of [3H]SCH-58261 from human Adenosine A2A receptor expressed in HEK293 cells; range 300-414; assay type: cell-based
T3 sequence (P29274 whole entry): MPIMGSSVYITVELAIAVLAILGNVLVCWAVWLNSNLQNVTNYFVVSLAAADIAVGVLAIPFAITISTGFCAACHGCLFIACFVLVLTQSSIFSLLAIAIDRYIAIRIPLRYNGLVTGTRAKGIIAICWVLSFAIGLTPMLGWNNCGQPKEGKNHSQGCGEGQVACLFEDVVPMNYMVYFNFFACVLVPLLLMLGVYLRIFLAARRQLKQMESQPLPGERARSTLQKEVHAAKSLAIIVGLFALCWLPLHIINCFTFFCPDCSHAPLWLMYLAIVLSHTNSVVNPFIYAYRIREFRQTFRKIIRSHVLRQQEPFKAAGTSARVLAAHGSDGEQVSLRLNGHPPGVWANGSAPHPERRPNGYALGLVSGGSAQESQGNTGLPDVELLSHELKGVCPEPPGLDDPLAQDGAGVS

Adenosine receptor A2b [6] = molecular target: T4, Adenosine receptor A2b (Homo sapiens, UniProt P29275); test: Displacement of [3H]DPCPX from human Adenosine A2B receptor expressed in HEK293 cells; range 32-51; assay type: cell-based
T4 sequence (P29275 whole entry): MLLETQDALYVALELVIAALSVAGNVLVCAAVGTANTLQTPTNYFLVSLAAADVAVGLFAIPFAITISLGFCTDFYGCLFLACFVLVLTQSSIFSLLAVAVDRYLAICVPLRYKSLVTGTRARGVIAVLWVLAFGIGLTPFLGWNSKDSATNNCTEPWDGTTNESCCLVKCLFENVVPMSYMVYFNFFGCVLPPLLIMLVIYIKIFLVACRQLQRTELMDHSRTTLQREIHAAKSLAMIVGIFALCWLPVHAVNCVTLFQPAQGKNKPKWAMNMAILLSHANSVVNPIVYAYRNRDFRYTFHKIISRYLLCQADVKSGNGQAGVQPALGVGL
Method in brief: (§2)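 Membranes from HEK-293 cells with human recombinant A2B receptor. Incubation 60 min at 25 °C in 50 mM Tris HCl, 10 mM MgCl2, 1 mM EDTA, 0.1 mM benzamidine, pH 7.4, with 2 IU/mL adenosine deaminase and 40 nM [3H]DPCPX. At least six to eight test concentrations. Nonspecific binding defined with NECA. n = 3-6.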

Adenosine receptor A2b [7] = molecular target: T4, Adenosine receptor A2b; test: Displacement of [3H]DPCPX from human Adenosine A2B receptor expressed in HEK293 cells; range 127-203; assay type: cell-based
Method in brief: (§3)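 HEK-293 membranes expressing the human receptor were incubated 60 min at 25 °C. Six to eight test concentrations were used. Nonspecific binding was set with NECA. n = 3-6.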

Adenosine receptor A3 [8] = molecular target: T1, Adenosine receptor A3; test: biochemical
Adenosine receptor A2a [9] = molecular target: T3, Adenosine receptor A2a; test: Displacement of [3H]SCH-58261 from human Adenosine A2A receptor expressed in HEK293 cells; range 18-33; assay type: cell-based
Adenosine receptor A1 [10] = molecular target: T2, Adenosine receptor A1; test: Displacement of [3H]DPCPX from human Adenosine A1 receptor expressed in CHO cells; range 210-376; assay type: cell-based
Adenosine receptor A3 [11] = molecular target: T1, Adenosine receptor A3; test: Inhibition of IB-MECA agonist-mediated cAMP production in CHO cell membranes expressing human Adenosine A3 receptor; range […]; assay type: functional, cell-based
Method in brief: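 Human A3-CHO membranes (in 50 mM Tris HCl, 10 mM MgCl2, 1 mM EDTA, pH 7.4) were preincubated for 10 min at 37 °C with 5 µM GTP, 0.5 mM Ro 20-1724 and 2.0 IU/mL adenosine deaminase. IB-MECA (100 nM) or antagonist was then added with 1 mM ATP and forskolin for 10 min. The reaction was stopped by 2 min boiling. cAMP was measured by [3H]cAMP competitive protein binding using beef adrenal binding protein, 150 min at 4 °C.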

Adenosine receptor A2b [12] = molecular target: T4, Adenosine receptor A2b; test: Displacement of [3H]DPCPX from human Adenosine A2B receptor expressed in HEK293 cells; range 235-347; assay type: cell-based
Method in brief: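 Competition binding on membranes of HEK-293 cells carrying recombinant human A2B receptor. Incubation 60 min at 25 °C in 50 mM Tris HCl pH 7.4 with 10 mM MgCl2, 1 mM EDTA, 0.1 mM benzamidine and 2 IU/mL adenosine deaminase. Radioligand 40 nM [3H]DPCPX, at least six to eight test concentrations. NECA defined nonspecific binding. Bound ligand separated on glass-fibre filters and counted; n = 3-6.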

Adenosine receptor A2a [13] = molecular target: T3, Adenosine receptor A2a; test: Displacement of [3H]SCH-58261 from human Adenosine A2A receptor expressed in HEK293 cells; range 112-177; assay type: cell-based
Adenosine receptor A1 [14] = molecular target: T2, Adenosine receptor A1; test: Displacement of [3H]DPCPX from human Adenosine A1 receptor expressed in CHO cells; range 654-856; assay type: cell-based
Adenosine receptor A3 [15] = molecular target: T1, Adenosine receptor A3; test: Displacement of [3H]MRE3008-F20 from human Adenosine A3 receptor expressed in HEK cells; range 0.64-0.86; assay type: cell-based, HEK293
Adenosine receptor A2a [16] = molecular target: T3, Adenosine receptor A2a; test: Displacement of [3H]SCH-58261 from human Adenosine A2A receptor expressed in HEK293 cells; range 402-608; assay type: cell-based
Adenosine receptor A2b [17] = molecular target: T4, Adenosine receptor A2b; test: Displacement of [3H]DPCPX from human Adenosine A2B receptor expressed in HEK293 cells; range 26-45; assay type: cell-based; method in brief: as §2
Adenosine receptor A1 [18] = molecular target: T2, Adenosine receptor A1; test: Displacement of [3H]DPCPX from human Adenosine A1 receptor expressed in CHO cells; range 598-838; assay type: cell-based
Adenosine receptor A3 [19] = molecular target: T1, Adenosine receptor A3; test: biochemical; remark: listed apart in the source
Adenosine receptor A2a [20] = molecular target: T3, Adenosine receptor A2a; test: Displacement of [3H]SCH-58261 from human Adenosine A2A receptor expressed in HEK293 cells; range 73-138; assay type: cell-based
Adenosine receptor A3 [21] = molecular target: T1, Adenosine receptor A3; test: biochemical; remark: listed apart in the source
Adenosine receptor A1 [22] = molecular target: T2, Adenosine receptor A1; test: Displacement of [3H]DPCPX from human Adenosine A1 receptor expressed in CHO cells; range 180-345; assay type: cell-based; method in brief: as §1
Adenosine receptor A2b [23] = molecular target: T4, Adenosine receptor A2b; test: Displacement of [3H]-DPCPX from human Adenosine A2B receptor expressed in HEK293 cells; range 125-218; assay type: cell-based; method in brief: as §3
Adenosine receptor A3 [24] = molecular target: T1, Adenosine receptor A3; test: Inhibition of IB-MECA agonist-mediated cAMP production in CHO cell membranes expressing human Adenosine A3 receptor; range 3.0-10.8; assay type: functional, cell-based
Adenosine receptor A2b [25] = molecular target: T4, Adenosine receptor A2b; test: Displacement of [3H]DPCPX from human Adenosine A2B receptor expressed in HEK293 cells; range 187-265; assay type: cell-based; method in brief: as §2
Adenosine receptor A1 [26] = molecular target: T2, Adenosine receptor A1; test: Displacement of [3H]DPCPX from human Adenosine A1 receptor expressed in CHO cells; range 379-535; assay type: cell-based; method in brief: as §1
Adenosine receptor A3 [27] = molecular target: T1, Adenosine receptor A3; test: Displacement of [3H]MRE3008-F20 from human Adenosine A3 receptor expressed in HEK cells; range 0.59-0.83; assay type: cell-based, HEK293
Adenosine receptor A2a [28] = molecular target: T3, Adenosine receptor A2a; test: Displacement of [3H]SCH-58261 from human Adenosine A2A receptor expressed in HEK293 cells; range 146-220; assay type: cell-based

- Ki (Adenosine receptor A3 [1]): 3 nM
- Ratio [2]: 175
- Ratio [3]: 13
- Ki (Adenosine receptor A1 [4]): 526 nM
- Ki (Adenosine receptor A2a [5]): 352 nM
- Ki (Adenosine receptor A2b [6]): 40 nM
SMILES: CCn1cc2c(nc(NC(=O)Nc3ccc(Cl)c(Cl)c3)n3nc(-c4ccco4)nc23)n1

- Ratio [2]: 1340
- Ratio [3]: 767
- Ki (Adenosine receptor A2b [7]): 161 nM
- Ki (Adenosine receptor A3 [8]): 0.21 nM
- Ki (Adenosine receptor A2a [9]): 24 nM
- Ki (Adenosine receptor A1 [10]): 281 nM
SMILES: CCCCn1cc2c(nc(NC(=O)Nc3ccc(C)cc3)n3nc(-c4ccco4)nc23)n1

- Ratio [2]: 1010
- Ratio [3]: 386
- IC50 (Adenosine receptor A3 [11]): 6.6 nM
- Ki (Adenosine receptor A2b [12]): 286 nM
- Ki (Adenosine receptor A2a [13]): 140 nM
- Ki (Adenosine receptor A1 [14]): 750 nM
- Ki (Adenosine receptor A3 [15]): 0.74 nM
SMILES: Cn1cc2c(nc(NC(=O)Nc3ccc(C(F)(F)F)cc3)n3nc(-c4ccco4)nc23)n1

- Ratio [2]: 191
- Ratio [3]: 9.19
- Ki (Adenosine receptor A2a [16]): 495 nM
- Ki (Adenosine receptor A2b [17]): 34 nM
- Ki (Adenosine receptor A1 [18]): 708 nM
- Ki (Adenosine receptor A3 [19]): 3.7 nM
SMILES: CCCCn1cc2c(nc(NC(=O)Nc3ccc(Cl)c(Cl)c3)n3nc(-c4ccco4)nc23)n1

- Ratio [2]: 735
- Ratio [3]: 485
- Ki (Adenosine receptor A2a [20]): 100 nM
- Ki (Adenosine receptor A3 [21]): 0.34 nM
- Ki (Adenosine receptor A1 [22]): 250 nM
- Ki (Adenosine receptor A2b [23]): 165 nM
SMILES: CCCn1cc2c(nc(NC(=O)Nc3ccccc3OC)n3nc(-c4ccco4)nc23)n1

- Ratio [2]: 643
- Ratio [3]: 319
- IC50 (Adenosine receptor A3 [24]): 5.6 nM
- Ki (Adenosine receptor A2b [25]): 223 nM
- Ki (Adenosine receptor A1 [26]): 450 nM
- Ki (Adenosine receptor A3 [27]): 0.7 nM
- Ki (Adenosine receptor A2a [28]): 180 nM
SMILES: COc1ccccc1NC(=O)Nc1nc2nn(C)cc2c2nc(-c3ccco3)nn12
